Measurements: ChEMBL document CHEMBL3352788, “Characterization of selective exosite-binding inhibitors of matrix metalloproteinase 13 that prevent articular cartilage degradation in vitro” (J Med Chem, 2014)

How the values were obtained:
Caspase-6 (Homo sapiens) = target: T1, Caspase-6 (Homo sapiens) (UniProt P55212); experiment: Inhibition of recombinant human caspase 6 using VEHDGG substrate at up to 5 uM after 3 hrs
T1 sequence (whole entry): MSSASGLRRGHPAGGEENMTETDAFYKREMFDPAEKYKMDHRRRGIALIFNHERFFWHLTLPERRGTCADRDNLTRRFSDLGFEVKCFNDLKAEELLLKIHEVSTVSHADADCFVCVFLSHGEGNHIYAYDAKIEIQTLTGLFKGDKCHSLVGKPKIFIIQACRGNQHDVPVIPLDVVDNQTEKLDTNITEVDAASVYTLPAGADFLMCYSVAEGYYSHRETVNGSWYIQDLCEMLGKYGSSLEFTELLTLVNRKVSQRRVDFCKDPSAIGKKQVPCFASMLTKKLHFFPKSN
Outline: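 Outsourced microfluidic protease panel. Compound was preincubated with each protease for 30 min at 25 °C, then peptide substrate was added for 3 h at 25 °C and quenched with SDS/EDTA/iodoacetate. Substrate-to-product conversion was measured on LabChip. Compounds were tested singly in a 12-point 3-fold dilution series, top 20 μM (5 μM for two reference compounds).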

Cytochrome P450 2B6 = target: T2, Cytochrome P450 2B6 (Homo sapiens, UniProt P20813); experiment: (§1) Inhibition of CYP2B6 (unknown origin) using bupropion substrate at 20 uM; type: ADME; conditions: 20 µM
T2 sequence (P20813 whole entry): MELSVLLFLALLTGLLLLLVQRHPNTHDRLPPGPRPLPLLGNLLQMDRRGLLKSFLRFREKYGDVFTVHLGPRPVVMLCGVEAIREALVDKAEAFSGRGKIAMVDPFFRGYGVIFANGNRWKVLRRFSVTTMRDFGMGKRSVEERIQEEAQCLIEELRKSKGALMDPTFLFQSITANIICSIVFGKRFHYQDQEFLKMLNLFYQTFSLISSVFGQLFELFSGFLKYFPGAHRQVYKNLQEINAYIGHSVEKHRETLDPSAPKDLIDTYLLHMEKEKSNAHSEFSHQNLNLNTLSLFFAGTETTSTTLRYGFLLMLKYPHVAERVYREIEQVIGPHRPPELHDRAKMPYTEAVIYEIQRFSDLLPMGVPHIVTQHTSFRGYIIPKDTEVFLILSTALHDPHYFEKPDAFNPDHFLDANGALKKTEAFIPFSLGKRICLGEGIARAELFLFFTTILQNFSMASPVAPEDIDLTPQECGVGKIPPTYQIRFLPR
Outline: (§2)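 Human liver microsomes with probe substrate and an NADPH-regenerating system in 0.1 M potassium phosphate pH 7.4 at 37 °C, run in duplicate. Inhibitor at 0–20 μM (0–2.5 μM for one compound), eight concentrations. Reactions were stopped with acetonitrile/formic acid containing isotope-labelled internal standard, and metabolite area ratios were compared with and without inhibitor. IC50 was taken by linear interpolation between bracketing concentrations.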

Cytochrome P450 1A2 = target: T3, Cytochrome P450 1A2 (Homo sapiens, UniProt P05177); experiment: (§3) Inhibition of CYP1A2 (unknown origin) using tacrin substrate at 20 uM; type: ADME; conditions: 20 µM; outline: as §2
T3 sequence (P05177 whole entry): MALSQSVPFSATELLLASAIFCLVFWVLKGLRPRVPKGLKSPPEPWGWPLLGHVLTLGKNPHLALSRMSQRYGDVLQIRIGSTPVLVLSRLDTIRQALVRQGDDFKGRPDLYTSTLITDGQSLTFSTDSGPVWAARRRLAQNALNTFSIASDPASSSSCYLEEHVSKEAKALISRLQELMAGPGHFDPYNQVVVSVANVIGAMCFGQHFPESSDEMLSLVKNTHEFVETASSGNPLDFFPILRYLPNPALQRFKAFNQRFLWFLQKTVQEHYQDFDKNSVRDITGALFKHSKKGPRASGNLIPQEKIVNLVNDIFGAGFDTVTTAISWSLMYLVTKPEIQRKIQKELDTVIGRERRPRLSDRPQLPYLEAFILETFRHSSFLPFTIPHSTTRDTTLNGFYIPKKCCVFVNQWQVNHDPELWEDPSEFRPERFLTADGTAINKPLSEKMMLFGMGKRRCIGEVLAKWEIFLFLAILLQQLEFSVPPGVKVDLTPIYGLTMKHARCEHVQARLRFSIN

Cytochrome P450 2C19 = Cytochrome P450 2C19 (Homo sapiens, UniProt P33261); experiment: (§4) Inhibition of CYP2C19 (unknown origin) using (S)-mephentoin substrate at 20 uM; type: ADME; conditions: 20 µM; outline: as §2
Cytochrome P450 2C9 = Cytochrome P450 2C9 (Homo sapiens, UniProt P11712); experiment: (§5) Inhibition of CYP2C9 (unknown origin) using diclofenac substrate at 20 uM; type: ADME; conditions: 20 µM; outline: as §2
Cytochrome P450 2D6 = Cytochrome P450 2D6 (Homo sapiens, UniProt P10635); experiment: (§6) Inhibition of CYP2D6 (unknown origin) using dextromethophan substrate at 20 uM; type: ADME; conditions: 20 µM; outline: as §2
CYP2B6 [1] = target: T4, CYP2B6 (Homo sapiens, UniProt P20813); experiment: Inhibition of CYP2B6 (unknown origin) using bupropion substrate at 2.5 uM; type: ADME; conditions: probe bupropion; outline: as §2
CYP2C19 [2] = target: T5, CYP2C19 (Homo sapiens, UniProt P33261); experiment: Inhibition of CYP2C19 (unknown origin) using (S)-mephentoin substrate at 2.5 uM; type: ADME; conditions: probe (S)-mephentoin; outline: as §2
CYP2D6 [3] = target: T6, CYP2D6 (Homo sapiens, UniProt P10635); experiment: Inhibition of CYP2D6 (unknown origin) using dextromethophan substrate at 2.5 uM; type: ADME; conditions: probe dextromethophan; outline: as §2
CYP3A4 [4] = target: T7, CYP3A4 (Homo sapiens, UniProt P08684); experiment: Inhibition of CYP3A4 (unknown origin) using testosterone substrate at 2.5 uM; type: ADME; conditions: probe testosterone; outline: as §2
CYP2C9 [5] = target: T8, CYP2C9 (Homo sapiens, UniProt P11712); experiment: Inhibition of CYP2C9 (unknown origin) using diclofenac substrate at 2.5 uM; type: ADME; conditions: probe diclofenac; outline: as §2
CYP2C8 [6] = target: T9, CYP2C8 (Homo sapiens, UniProt P10632); experiment: Inhibition of CYP2C8 (unknown origin) using amodiaquine substrate at 2.5 uM; type: ADME; conditions: probe amodiaquine; outline: as §2
CYP1A2 [7] = target: T10, CYP1A2 (Homo sapiens, UniProt P05177); experiment: Inhibition of CYP1A2 (unknown origin) using tacrin substrate at 2.5 uM; type: ADME; conditions: probe tacrin; outline: as §2
CYP3A4 [8] = target: T7, CYP3A4; experiment: Inhibition of CYP3A4 (unknown origin) using midazolam substrate at 2.5 uM; type: ADME; conditions: probe midazolam; outline: as §2
CYP2B6 [9] = target: T4, CYP2B6; experiment: as §1; type: ADME; conditions: probe bupropion; outline: as §2
CYP1A2 [10] = target: T10, CYP1A2; experiment: as §3; type: ADME; conditions: probe tacrin; outline: as §2
CYP2C19 [11] = target: T5, CYP2C19; experiment: as §4; type: ADME; conditions: probe (S)-mephentoin; outline: as §2
CYP2C8 [12] = target: T9, CYP2C8; experiment: Inhibition of CYP2C8 (unknown origin) using amodiaquine substrate at 20 uM; type: ADME; conditions: probe amodiaquine; outline: as §2
CYP2C9 [13] = target: T8, CYP2C9; experiment: as §5; type: ADME; conditions: probe diclofenac; outline: as §2
CYP2D6 [14] = target: T6, CYP2D6; experiment: as §6; type: ADME; conditions: probe dextromethophan; outline: as §2
Liver microsome = experiment: Half life in human liver microsomes by LC-MS/MS analysis; type: ADME
Outline: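 Compound at 1 μM with 1 mg/mL liver microsomes in 100 mM potassium phosphate pH 7.4 at 37 °C with shaking. Reaction started with 1 mM NADPH (final). Aliquots were taken at 0, 5, 10, 20, 40 and 60 min and quenched in acetonitrile. Parallel incubations without NADPH were run.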

T7 sequence (P08684 whole entry): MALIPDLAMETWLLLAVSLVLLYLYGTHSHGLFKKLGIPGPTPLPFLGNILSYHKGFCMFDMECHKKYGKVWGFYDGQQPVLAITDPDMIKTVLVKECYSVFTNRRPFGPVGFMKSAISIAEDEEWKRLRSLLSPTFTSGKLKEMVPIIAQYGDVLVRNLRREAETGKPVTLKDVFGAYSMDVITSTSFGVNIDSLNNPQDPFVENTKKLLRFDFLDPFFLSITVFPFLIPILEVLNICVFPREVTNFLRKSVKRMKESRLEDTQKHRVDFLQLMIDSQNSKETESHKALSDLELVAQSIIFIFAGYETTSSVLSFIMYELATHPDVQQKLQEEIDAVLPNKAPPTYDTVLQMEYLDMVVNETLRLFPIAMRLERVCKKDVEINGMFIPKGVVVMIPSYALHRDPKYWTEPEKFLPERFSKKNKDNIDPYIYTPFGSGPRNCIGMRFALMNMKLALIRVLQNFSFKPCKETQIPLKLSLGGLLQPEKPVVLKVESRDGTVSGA
T5 sequence (P33261 whole entry): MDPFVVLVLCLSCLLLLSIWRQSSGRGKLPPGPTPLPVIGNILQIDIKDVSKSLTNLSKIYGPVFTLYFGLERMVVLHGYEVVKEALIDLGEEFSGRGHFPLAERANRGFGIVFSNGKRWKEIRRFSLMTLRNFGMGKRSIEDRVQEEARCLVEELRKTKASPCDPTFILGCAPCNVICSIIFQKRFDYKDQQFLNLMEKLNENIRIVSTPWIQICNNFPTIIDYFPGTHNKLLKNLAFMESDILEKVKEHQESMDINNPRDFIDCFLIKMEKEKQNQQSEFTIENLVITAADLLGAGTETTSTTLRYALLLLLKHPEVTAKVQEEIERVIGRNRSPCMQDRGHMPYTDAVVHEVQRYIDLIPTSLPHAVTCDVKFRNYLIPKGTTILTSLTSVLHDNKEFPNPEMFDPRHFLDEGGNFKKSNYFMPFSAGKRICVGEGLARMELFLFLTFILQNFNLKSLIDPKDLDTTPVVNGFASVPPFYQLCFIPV
T6 sequence (P10635 whole entry): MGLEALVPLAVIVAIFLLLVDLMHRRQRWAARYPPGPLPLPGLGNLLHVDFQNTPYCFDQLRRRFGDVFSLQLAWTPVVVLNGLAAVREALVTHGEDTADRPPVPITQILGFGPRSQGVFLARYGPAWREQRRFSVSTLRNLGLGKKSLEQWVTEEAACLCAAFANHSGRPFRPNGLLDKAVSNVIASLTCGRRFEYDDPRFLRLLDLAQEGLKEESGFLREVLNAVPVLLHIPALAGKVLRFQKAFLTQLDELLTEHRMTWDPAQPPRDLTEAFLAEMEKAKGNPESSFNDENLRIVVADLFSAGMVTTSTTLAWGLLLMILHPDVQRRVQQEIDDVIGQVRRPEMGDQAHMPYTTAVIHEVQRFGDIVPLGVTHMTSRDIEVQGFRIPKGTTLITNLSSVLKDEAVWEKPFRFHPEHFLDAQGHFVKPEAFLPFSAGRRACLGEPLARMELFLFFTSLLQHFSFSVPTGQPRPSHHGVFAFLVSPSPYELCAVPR
T9 sequence (P10632 whole entry): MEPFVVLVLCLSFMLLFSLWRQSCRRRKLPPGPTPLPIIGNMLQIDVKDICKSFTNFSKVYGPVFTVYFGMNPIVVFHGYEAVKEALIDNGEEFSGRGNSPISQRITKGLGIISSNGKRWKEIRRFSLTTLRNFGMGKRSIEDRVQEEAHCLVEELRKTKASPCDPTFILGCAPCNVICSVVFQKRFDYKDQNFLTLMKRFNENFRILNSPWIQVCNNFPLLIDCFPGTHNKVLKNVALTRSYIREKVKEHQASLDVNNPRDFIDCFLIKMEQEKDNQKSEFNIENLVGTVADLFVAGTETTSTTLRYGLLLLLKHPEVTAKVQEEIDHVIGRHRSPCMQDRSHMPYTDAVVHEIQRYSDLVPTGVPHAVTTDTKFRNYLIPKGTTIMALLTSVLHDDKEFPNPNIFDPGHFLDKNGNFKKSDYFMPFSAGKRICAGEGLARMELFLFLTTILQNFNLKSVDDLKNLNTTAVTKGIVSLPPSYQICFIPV
T8 sequence (P11712 whole entry): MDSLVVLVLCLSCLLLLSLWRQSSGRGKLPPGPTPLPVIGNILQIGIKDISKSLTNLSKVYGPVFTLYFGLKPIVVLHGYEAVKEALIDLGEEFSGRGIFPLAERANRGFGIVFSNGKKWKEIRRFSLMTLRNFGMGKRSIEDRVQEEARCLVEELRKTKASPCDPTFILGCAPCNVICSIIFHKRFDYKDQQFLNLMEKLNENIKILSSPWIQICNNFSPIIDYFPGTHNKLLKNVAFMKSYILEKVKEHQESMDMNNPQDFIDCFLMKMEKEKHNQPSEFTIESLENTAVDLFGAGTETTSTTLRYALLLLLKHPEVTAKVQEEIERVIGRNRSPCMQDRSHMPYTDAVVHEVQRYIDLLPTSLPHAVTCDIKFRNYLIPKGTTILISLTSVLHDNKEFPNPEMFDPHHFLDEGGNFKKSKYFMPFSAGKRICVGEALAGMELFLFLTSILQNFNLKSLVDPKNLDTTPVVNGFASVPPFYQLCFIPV
Chain of Cytochrome P450 2C19 (P33261 whole entry): as the sequence (P33261 whole entry) above
Chain of Cytochrome P450 2D6 (P10635 whole entry): as the sequence (P10635 whole entry) above
Chain of Cytochrome P450 2C9 (P11712 whole entry): as the sequence (P11712 whole entry) above

SMILES: Cc1cc(CNC(=O)c2cc(C(=O)NCc3ccc(F)c(C)c3)ncn2)ccc1F
- inhibition (Caspase-6 (Homo sapiens)): < 10%
- inhibition (INH) (Cytochrome P450 2B6): > 10%
- inhibition (INH) (Cytochrome P450 1A2): > 10%
- inhibition (INH) (Cytochrome P450 2C19): > 10%
- inhibition (INH) (Cytochrome P450 2C9): > 10%
- inhibition (INH) (Cytochrome P450 2D6): > 10%

SMILES: Cn1c(=O)n(Cc2ccc(C(=O)O)cc2)c(=O)c2cc(C#CCc3ccccc3)ccc21
- inhibition (Caspase-6 (Homo sapiens)): < 10%
- inhibition at 2.5 µM (CYP2B6 [1]): < 50%
- inhibition at 2.5 µM (CYP2C19 [2]): < 50%
- inhibition at 2.5 µM (CYP2D6 [3]): < 50%
- inhibition at 2.5 µM (CYP3A4 [4]): < 50%
- inhibition at 2.5 µM (CYP2C9 [5]): < 50%
- inhibition at 2.5 µM (CYP2C8 [6]): < 50%
- inhibition at 2.5 µM (CYP1A2 [7]): 17%
- inhibition at 2.5 µM (CYP3A4 [8]): < 50%

SMILES: COC(=O)c1ccc(CSc2nc3c(c(=O)[nH]2)CCC3)cc1
- inhibition at 20 µM (CYP2B6 [9]): < 50%
- inhibition at 20 µM (CYP1A2 [10]): 29%
- inhibition at 20 µM (CYP2C19 [11]): < 50%
- inhibition at 20 µM (CYP2C8 [12]): < 50%
- inhibition at 20 µM (CYP2C9 [13]): 17%
- inhibition at 20 µM (CYP2D6 [14]): < 50%

SMILES: Oc1nc(SCc2ccc(Cl)cc2)nc2c1CCC2
- t1/2 (Liver microsome): 10.4 min
